Data published in paper PMC7056512 (Cancer research, 2020).
Like-named read-outs stand apart in the source and are kept apart here.

What was measured:
[1] = test system: HNSCC cell lines (013C, 036C, 049C, 067C); assay: nonadherent sphere formation; assay type: cell-based, human; conditions: 1,000nM
Summary of the method: (§1)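 3x10^3 cells/well in ultra-low-attachment wells with serum-free DMEM/F12 plus 10ng/ml EGF and 10ng/ml bFGF; medium supplemented on days 4, 7 and 10. Spheres (>50µm) imaged, counted and sized (diameter) at day 10. Replicates: 013C n=4 (16 wells); 036C, 049C and 067C n=3 (12 wells).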

[2] = test system: HNSCC cells and patient-matched CAFs; assay: protein synthesis, methionine analog incorporation; assay type: cell-based, human; conditions: for suppression of translation: 100nM, all cells; for inhibition of protein synthesis: at concentrations between 10 and 100nM, 1.5h treatment
[3] = biological target: cap-independent translation of capless luciferase mRNA; assay: in vitro translation of uncapped poly; assay type: biochemical, rabbit; conditions: read-out: IC50, in vitro cap-independent translation; 30 min at 30°C
[4] = biological target: eEF2 release from the ribosome (Homo sapiens, UniProt P13639); assay: co-immunoprecipitation of eEF2 with ribosomal protein RPL13a; assay type: cell-based; conditions: 100nM; 013C and 036C cells
19 HNSCC cell lines = assay: cell growth, CellTiter-Glo, 5 days; assay type: cell-based, human; conditions: read-out: average IC50, growth, average of 19 HNSCC lines
Det562 HNSCC cells [5] = assay: clonogenic survival assay; assay type: cell-based, human; conditions: read-out: IC50, clonogenicity, drug 24h, then 9 days growth
[6] = test system: HNSCC cancer cells (Detroit562, FaDu); assay: clonogenic radio-modulation; assay type: cell-based, human; conditions: multiple SVC112 doses
[7] = test system: four non-transformed normal lines; assay: clonogenic radio-modulation; assay type: cell-based
036C cells [8] = assay: SRB antiproliferative assay; assay type: cell-based, human; conditions: read-out: IC50, antiproliferative
067C cells [9] = assay: SRB antiproliferative assay; assay type: cell-based, human; conditions: read-out: IC50, antiproliferative
049C cells [10] = assay: SRB antiproliferative assay; assay type: cell-based, human; conditions: read-out: IC50, antiproliferative
013C cells [11] = assay: SRB antiproliferative assay; assay type: cell-based, human; conditions: read-out: IC50, antiproliferative
036C cells [12] = assay: nonadherent sphere formation; assay type: cell-based, human; conditions: 1,000nM, 10 days
Summary of the method: as §1

067C cells [13] = assay: nonadherent sphere formation; assay type: cell-based, human; conditions: 1,000nM, 10 days
Summary of the method: as §1

013C cells [14] = assay: nonadherent sphere formation; assay type: cell-based, human; conditions: 1,000nM, 10 days
Summary of the method: as §1

049C cells [15] = assay: nonadherent sphere formation; assay type: cell-based, human; conditions: 1,000nM, 10 days
Summary of the method: as §1

CUHN036 CSCs = assay: sphere formation by CSCs sorted from PDX tumors; assay type: cell-based, human; conditions: 1,000nM
Summary of the method: (§2)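 CSCs sorted from PDX tumours plated at 1x10^4 per well in ultra-low-attachment wells. Medium was serum-free DMEM/F12 with 10ng/ml EGF and 10ng/ml bFGF, supplemented on days 4, 7 and 10. After 14 days, all spheres >50µm imaged, counted and diameter measured.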

CUHN004 CSCs = assay: sphere formation by CSCs sorted from PDX tumors; assay type: cell-based, human; conditions: 1,000nM
Summary of the method: as §2

CUHN013 CSCs = assay: sphere formation by CSCs sorted from PDX tumors; assay type: cell-based, human; conditions: 1,000nM
CUHN036 PDX = assay: PDX efficacy study; assay type: in vivo, Athymic Nude-Foxn1^nu mice; conditions: for T/C (treatment vs control): twice weekly, day 28
Summary of the method: (§3)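 Tumor pieces from 4th-8th-generation PDX implanted on both flanks of 6-10-week-old female mice. Anesthetized mice shielded except flank tumors and irradiated at 3 Gy (115 cGy/min) twice weekly for four weeks. Test compound given IP at 60mg/kg right after irradiation and 6h later. Tumors measured twice weekly. ALDH+CD44high CSC fraction measured by flow cytometry on day 28, then related to tumor treatment/control ratio by linear regression.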

CUHN047 PDX = assay: PDX efficacy study; assay type: in vivo, Athymic Nude-Foxn1^nu mice; conditions: for T/C (treatment vs control): twice weekly, day 28
Summary of the method: as §3

CUHN004 PDX = assay: PDX efficacy study; assay type: in vivo, Athymic Nude-Foxn1^nu mice
CUHN013 PDX = assay: PDX efficacy study; assay type: in vivo, Athymic Nude-Foxn1^nu mice
Summary of the method: as §3

036C cells [16] = assay: protein synthesis, methionine analog incorporation; assay type: cell-based, human; conditions: 1nM
067C cells [17] = assay: protein synthesis, methionine analog incorporation; assay type: cell-based, human; conditions: 1nM
013C cells [18] = assay: protein synthesis, methionine analog incorporation; assay type: cell-based, human; conditions: 10nM
Myc in 036C cells = assay: Western blot densitometry of Myc; assay type: cell-based, human; conditions: 24h
Myc in 049C cells = assay: Western blot densitometry of Myc; assay type: cell-based, human; conditions: 24h
Myc in 067C cells = assay: Western blot densitometry of Myc; assay type: cell-based, human; conditions: 24h
Myc in 013C cells = assay: Western blot densitometry of Myc; assay type: cell-based, human; conditions: 24h
013C, 049C, 067C cells = assay: ribosome profiling; assay type: cell-based, human; conditions: 1,000nM, 6h
Summary of the method: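 Cells grown 48h in 10cm dishes to ~75% confluence, then treated 6h with DMSO or test compound at 1,000nM. Libraries built with the TruSeq Ribo Profile mammalian protocol. Total mRNA fragments and ribosome-protected fragments sequenced on Illumina HiSeq. RPF counts normalised to RNA-seq, with a >2-fold enrichment cutoff.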

Det562 HNSCC cells [19] = conditions: read-out: IC50, proliferation
[20] = SVC112 alone, 60mg/kg IP at 0h and 6h
[21] = radiation (3Gy) plus SVC112 60mg/kg
[22] = radiation plus SVC112, by day 28

Compound: COC(=O)C[C@](O)(CCCC(C)(C)O)C(=O)O[C@@H]1C(OC)=C[C@]23CCCN2CCc2cc4c(cc2[C@H]13)OCO4 [HHT, Homoharringtonine, reference compound]
- sphere formation [1]: blocked nearly all sphere formation
- suppression of translation [2]: > 85%
- inhibition of protein synthesis [2]: Greater than 75%

Compound: Meta Br-N-29-H derivative of RA-VII [SVC112]
- IC50 [3]: 81 ± 16 nM
- release of eEF2 from the ribosome (immunoprecipitation of eEF2 with Rpl13a) [4]: blocked the release of eEF2 from the ribosome
- IC50 (19 HNSCC cell lines): 155 nM
- IC50 (Det562 HNSCC cells [5]): ~15 nM
- dose-modifying factor (DMF) of radiation [6]: > 1
- dose-modifying factor (DMF) of radiation [7]: near or below 1
- IC50 (036C cells [8]): 3.8 nM
- IC50 (067C cells [9]): 9.3 nM
- IC50 (049C cells [10]): 24.1 nM
- IC50 (013C cells [11]): 50.5 nM
- sphere formation blocked (036C cells [12]): 100%
- sphere formation blocked (067C cells [13]): 79%
- sphere formation blocked (013C cells [14]): 74%
- sphere formation blocked (049C cells [15]): 48%
- sphere formation by CSCs (CUHN036 CSCs): blocked sphere formation
- sphere formation by CSCs (CUHN004 CSCs): blocked sphere formation
- sphere formation by CSCs (CUHN013 CSCs): formed fewer, albeit normal-sized spheres
- T/C (treatment vs control) (CUHN036 PDX; [20]): 0.45±0.12
- T/C (treatment vs control) (CUHN036 PDX; [21]): 0.08±0.08
- tumors that continued to regress and did not regrow after ending treatment (CUHN036 PDX; radiation plus SVC112, after end of treatment): six of eight
- tumors with complete regression (CUHN036 PDX; [22]): four of twelve
- decrease of CSC fraction (ALDH+CD44hi) in tumors (CUHN036 PDX; radiation plus SVC112, day 28): 10.4 fold
- T/C (treatment vs control) (CUHN047 PDX; [20]): 0.37±0.07
- T/C (treatment vs control) (CUHN047 PDX; [21]): −0.02±0.03
- tumors with complete regression (CUHN047 PDX; [22]): six out of ten
- decrease of CSC fraction (ALDH+CD44hi) in tumors (CUHN047 PDX; radiation plus SVC112, day 28): 7.6 fold
- T/C (treatment vs control) (CUHN004 PDX; radiation (3Gy) plus SVC112 60mg/kg, twice weekly, day 28): 0.19±0.05
- decrease of CSC fraction (ALDH+CD44hi) in tumors (CUHN004 PDX; radiation plus SVC112, day 28): 7.9 fold
- tumor response (CUHN013 PDX; SVC112 alone or with radiation, twice weekly): did not respond to any treatment
- decrease of CSC fraction (ALDH+CD44hi) in tumors (CUHN013 PDX; radiation plus SVC112, day 28): 2.4 fold
- suppression of translation [2]: > 85%
- inhibition of protein synthesis [2]: Greater than 75%
- decrease of protein synthesis (036C cells [16]): > 50%
- decrease of protein synthesis (067C cells [17]): > 50%
- inhibition of protein synthesis (013C cells [18]): ~ 50%
- Myc reduction (Myc in 036C cells): > 80%
- Myc reduction (Myc in 049C cells): > 80%
- Myc reduction (Myc in 067C cells): > 80%
- Myc level, % of baseline (Myc in 013C cells): > 60%
- increase in captured ribosome protected fragments of DUSP1 (013C, 049C, 067C cells): 238 fold
- increase in captured ribosome protected fragments of MAFF (013C, 049C, 067C cells): 346 fold
- increase in captured ribosome protected fragments of NUAK2 (013C, 049C, 067C cells): 666 fold
- increase in captured ribosome protected fragments of SERTAD1 (013C, 049C, 067C cells): 1699 fold
- IC50 (Det562 HNSCC cells [19]): ~280 nM
